One assay relates to MCF7. The experiment in a line: Cytotoxicity against human MCF7 cells assessed as growth inhibition by measuring cellular ATP level after 72 hrs by cell-titer glo assay. Type of assay: functional, cell-based. The conditions noted are these: MCF7, 72 h.
The test system of assay [1] is Jurkat. The experiment in a line: Cell cycle arrest in human Jurkat cells assessed as accumulation at G2/M phase at 1 uM after 24 hrs by FITC/propidium iodide staining-based FACS flow cytometric analysis (reference value: 14.4%). Type of assay: functional. The essentials:
(§1)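 HeLa and Jurkat human cells were cultured for 24 h with compound at two concentrations. The control was an equal volume of the DMSO diluent. Cellular DNA and protein content were then measured by flow cytometry, and the percentage of cells in sub-G1, G0/G1, S and G2/M was read out.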
In general terms: Flow cytometry measures light scatter and fluorescence of single cells or particles in a stream.

Assay [2] concerns Jurkat. The assay can be described thus: Cell cycle arrest in human Jurkat cells assessed as accumulation at G0/G1 phase at 1 uM after 24 hrs by FITC/propidium iodide staining-based FACS flow cytometric analysis (reference value: 55.5%). Type of assay: functional. The essentials:
as §1

The test system of assay [3] is Jurkat. The assay can be described thus: Cell cycle arrest in human Jurkat cells assessed as accumulation at sub-G1 phase at 10 uM after 24 hrs by FITC/propidium iodide staining-based FACS flow cytometric analysis (reference value: 2%). It is filed as functional. The essentials:
as §1

Assay [4] concerns Jurkat. The experiment in a line: Cell cycle arrest in human Jurkat cells assessed as accumulation at G0/G1 phase at 10 uM after 24 hrs by FITC/propidium iodide staining-based FACS flow cytometric analysis (reference value: 69.5%). It is filed as functional. The procedure, abridged:
as §1

For assay [5], the system named is Jurkat. The experiment in a line: Cell cycle arrest in human Jurkat cells assessed as accumulation at sub-G1 phase at 1 uM after 24 hrs by FITC/propidium iodide staining-based FACS flow cytometric analysis (reference value: 6.8%). Type of assay: functional. The essentials: as §1
For the next assay, the system named is HCT-116. The assay can be described thus: Cytotoxicity against human HCT116 cells assessed as growth inhibition by measuring cellular ATP level after 72 hrs by cell-titer glo assay. It is filed as functional, cell-based. Conditions: HCT-116, 72 h.
The subject of assay [6] is Jurkat. The assay can be described thus: Cell cycle arrest in human Jurkat cells assessed as accumulation at G2/M phase at 10 uM after 24 hrs by FITC/propidium iodide staining-based FACS flow cytometric analysis (reference value: 13.2%). Type of assay: functional. The essentials: as §1
Another assay deals with DU-145. The experiment in a line: Cytotoxicity against human DU145 cells assessed as growth inhibition by measuring cellular ATP level after 72 hrs by cell-titer glo assay. The conditions noted are these: DU-145, 72 h. It is filed as functional, cell-based.
The subject of assay [7] is Jurkat. The experiment in a line: Cell cycle arrest in human Jurkat cells assessed as accumulation at S phase at 10 uM after 24 hrs by FITC/propidium iodide staining-based FACS flow cytometric analysis (reference value: 15.3%). Type of assay: functional. The procedure, abridged: as §1
For assay [8], the system named is Jurkat. The experiment in a line: Induction of apoptosis in human Jurkat cells assessed as PARP cleavage at 1 to 10 uM after 24 hrs by Western blot analysis. It is filed as functional, cell-based. A general note: In western blotting, separated proteins are transferred to a membrane and probed.
The subject of the next assay is A549. The experiment in a line: Cytotoxicity against human A549 cells assessed as growth inhibition by measuring cellular ATP level after 72 hrs by cell-titer glo assay. It is filed as functional, cell-based. The conditions noted are these: A549, 72 h.
The next assay has as its system HeLa. The experiment in a line: Induction of apoptosis in human HeLa cells assessed as PARP cleavage at 1 to 10 uM after 24 hrs by Western blot analysis. It is filed as functional, cell-based.
Assay [9] relates to Jurkat. The assay can be described thus: Cell cycle arrest in human Jurkat cells assessed as accumulation at S phase at 1 uM after 24 hrs by FITC/propidium iodide staining-based FACS flow cytometric analysis (reference value: 22.3%). It is filed as functional. The essentials:
as §1

Usually IC50 stands for the concentration at which inhibition is half-maximal.

Calls of active or inactive are those of the source. No cut-off for these calls is given here.

Turning to `Nc1ccccc1NC(=O)c1ccc(CNc2nccc(-c3cccnc3)n2)cc1` [MOCETINOSTAT], the IC50 stood at 1260 nM in the assay with MCF7, 700 nM in the assay with HCT-116, 2060 nM in the assay with DU-145 and 1730 nM with A549. In addition, the Activity is given as 10.2% in the assay on Jurkat [1]; 39.8% in the assay with Jurkat [2]; 17.4% in the assay on Jurkat [3]; 26.2% in the assay with Jurkat [4]; 41.3% with Jurkat [5]; 24% in the assay with Jurkat [6]. The Activity with Jurkat [7] stood at 32.4%; in the assay with Jurkat [9], 8.7%. Besides, in the assay with Jurkat [8], the result was Active. In the assay on HeLa, the outcome was inactive.

The values above are taken from ChEMBL document CHEMBL2407081, “Discovery of potent, isoform-selective inhibitors of histone deacetylase containing chiral heterocyclic capping groups and a N-(2-aminophenyl)benzamide binding unit” (J Med Chem, 2013).
